Source: ChEMBL document CHEMBL1240382, “Elucidation of the pharmacokinetic/pharmacodynamic determinant of colistin activity against Pseudomonas aeruginosa in murine thigh and lung infection models” (Antimicrob Agents Chemother, 2010)

Tests used:
Format in all cases: ADME, organism-based
Conditions in all cases: in vivo
Mus musculus [1] = experiment: Cmax in Pseudomonas aeruginosa infected neutropenic Swiss mouse at 5 mg/kg, sc; set-up: dose 5 mg/kg, route subcutaneous
Method in brief: (§1)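 Single s.c. colistin (sulfate) dose (5, 10, 20 or 40 mg/kg) in neutropenic thigh-infected mice; central-vein blood at 6–8 times over 10 h, 4 mice per time; plasma colistin by HPLC (0.10–4.00 mg/liter calibration). Unbound levels from concentration-dependent fu (equilibrium dialysis, pH 7.4 phosphate buffer, 21 h, 37°C); parameters by noncompartmental analysis.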

Mus musculus [2] = experiment: Cmax in Pseudomonas aeruginosa infected neutropenic Swiss mouse at 10 mg/kg, sc; set-up: dose 10 mg/kg, route subcutaneous; method in brief: as §1
Mus musculus [3] = experiment: Cmax in Pseudomonas aeruginosa infected neutropenic Swiss mouse at 20 mg/kg, sc; set-up: dose 20 mg/kg, route subcutaneous; method in brief: as §1
Mus musculus [4] = experiment: Cmax in Pseudomonas aeruginosa infected neutropenic Swiss mouse at 40 mg/kg, sc; set-up: dose 40 mg/kg, route subcutaneous; method in brief: as §1
Mus musculus [5] = experiment: Tmax in Pseudomonas aeruginosa infected neutropenic Swiss mouse at 5 mg/kg, sc; set-up: dose 5 mg/kg, route subcutaneous; method in brief: as §1
Mus musculus [6] = experiment: Tmax in Pseudomonas aeruginosa infected neutropenic Swiss mouse at 10 mg/kg, sc; set-up: dose 10 mg/kg, route subcutaneous; method in brief: as §1
Mus musculus [7] = experiment: Tmax in Pseudomonas aeruginosa infected neutropenic Swiss mouse at 20 mg/kg, sc; set-up: dose 20 mg/kg, route subcutaneous; method in brief: as §1
Mus musculus [8] = experiment: Tmax in Pseudomonas aeruginosa infected neutropenic Swiss mouse at 40 mg/kg, sc; set-up: dose 40 mg/kg, route subcutaneous; method in brief: as §1
Mus musculus [9] = experiment: Apparent volume of distribution to bioavailability in Pseudomonas aeruginosa infected neutropenic Swiss mouse at 5 mg/kg, sc; method in brief: as §1
Mus musculus [10] = experiment: Apparent volume of distribution to bioavailability in Pseudomonas aeruginosa infected neutropenic Swiss mouse at 10 mg/kg, sc; method in brief: as §1
Mus musculus [11] = experiment: Apparent volume of distribution to bioavailability in Pseudomonas aeruginosa infected neutropenic Swiss mouse at 20 mg/kg, sc; method in brief: as §1
Mus musculus [12] = experiment: Apparent volume of distribution to bioavailability in Pseudomonas aeruginosa infected neutropenic Swiss mouse at 40 mg/kg, sc; method in brief: as §1
Mus musculus [13] = experiment: Half life in Pseudomonas aeruginosa infected neutropenic Swiss mouse at 5 mg/kg, sc; set-up: dose 5 mg/kg, route subcutaneous; method in brief: as §1
Mus musculus [14] = experiment: Half life in Pseudomonas aeruginosa infected neutropenic Swiss mouse at 10 mg/kg, sc; set-up: dose 10 mg/kg, route subcutaneous; method in brief: as §1
Mus musculus [15] = experiment: Half life in Pseudomonas aeruginosa infected neutropenic Swiss mouse at 20 mg/kg, sc; set-up: dose 20 mg/kg, route subcutaneous; method in brief: as §1
Mus musculus [16] = experiment: Half life in Pseudomonas aeruginosa infected neutropenic Swiss mouse at 40 mg/kg, sc; set-up: dose 40 mg/kg, route subcutaneous; method in brief: as §1

COLISTIMETHATE SODIUM
Cmax (Mus musculus [1]): 0.31 µg/mL
Cmax (Mus musculus [2]): 1.44 µg/mL
Cmax (Mus musculus [3]): 3.29 µg/mL
Cmax (Mus musculus [4]): 8.89 µg/mL
Tmax (Mus musculus [5]): 1 h
Tmax (Mus musculus [6]): 0.5 h
Tmax (Mus musculus [7]): 2 h
Tmax (Mus musculus [8]): 2 h
Vc/F (Mus musculus [9]): 10.1 L/kg
Vc/F (Mus musculus [10]): 4.63 L/kg
Vc/F (Mus musculus [11]): 4.88 L/kg
Vc/F (Mus musculus [12]): 3.27 L/kg
t1/2 (Mus musculus [13]): 0.298 h
t1/2 (Mus musculus [14]): 1.14 h
t1/2 (Mus musculus [15]): 1.34 h
t1/2 (Mus musculus [16]): 1.39 h
